From PubChem
XiGFP reactiv: activators of X-chromosome reactivation in mouse fibroblasts; XiGFP mouse fibroblasts, % GFP-positive cells imaging, 3 d; cells co-treated with 5-aza-dC sensitizer; scaled so ellipticine positive control = 100%; activation, % at 7.58 µM; hit rate 0.055% among 360,000; AID 743238;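 active means mean normalized replicate activation at least 10% and every replicate at or above 10%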;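 further: 0% = median of on-plate neutral control wells and 100% = ellipticine 6 µM median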
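material = 68-5-11 XiGFP fibroblast line | medium = DMEM plus 5-aza-dC sensitizer | schedule = 3 days compound exposure | benchmarks = positive control ellipticine, 6 µM final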
PGC1a acetyl inh: lowers PGC1a acetylation signal in U2OS cells; AlphaScreen anti-acetyl-lysine; with virally co-expressed GCN5 acetyltransferase; inhibition, % at 15.6 µM; hit rate 0.17% among 350,000; AID 651687;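 active means every replicate shows inhibition of at least 40%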;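 further: 0% = neutral control wells and 100% = positive control wells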
MLL AF4-AF9 inh: inhibitors of human MLL-AF4/AF9 interaction; AlphaScreen, biotin-AF4 peptide binding to FLAG-AF9; inhibition, % at 10 µM; P42568; hit rate 0.47% among 350,000; AID 651704;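 active means every replicate reaching a set inhibition limit, whatever the replicate mean, cut at about 25% in these data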;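 further: 0% = plate neutral control median and 100% = total signal loss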
Target sequence (P42568 whole entry, looked up): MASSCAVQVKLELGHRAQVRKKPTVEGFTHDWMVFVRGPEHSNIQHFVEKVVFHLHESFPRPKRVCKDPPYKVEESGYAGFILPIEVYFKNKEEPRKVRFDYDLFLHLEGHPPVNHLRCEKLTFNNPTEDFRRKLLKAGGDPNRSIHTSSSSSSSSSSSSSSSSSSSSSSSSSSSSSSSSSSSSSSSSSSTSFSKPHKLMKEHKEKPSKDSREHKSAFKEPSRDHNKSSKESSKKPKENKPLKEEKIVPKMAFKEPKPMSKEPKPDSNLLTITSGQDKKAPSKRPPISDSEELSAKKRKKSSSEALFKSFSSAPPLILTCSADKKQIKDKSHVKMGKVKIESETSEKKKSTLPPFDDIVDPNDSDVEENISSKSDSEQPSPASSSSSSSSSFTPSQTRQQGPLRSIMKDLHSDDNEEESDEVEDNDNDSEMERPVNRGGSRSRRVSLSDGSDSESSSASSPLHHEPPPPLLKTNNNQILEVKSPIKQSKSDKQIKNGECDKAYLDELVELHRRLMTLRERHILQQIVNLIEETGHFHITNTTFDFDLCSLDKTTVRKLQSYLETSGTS
INS-1E GSIS act: primary screen for activators of insulin secretion dependent on glucose, INS-1E cells, GLuc reporter luminescence | INS-1E GLuc reporter insulin secretion, 2-3 h | activation, % at 16.6 µM | hit rate 0.61% among 370,000;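 active means lowest replicate activation of at least 40%, so every replicate reaches that level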;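 further: 0% = median of neutral control wells and 100% = median of IBMX positive control wells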
PAX8 reporter: lowers PAX8-driven luciferase in RMG-I cells; inhibition, % at 12.6 µM; hit rate 1.2% among 360,000; RMG-I TPO-luciferase reporter, SteadyGlo, 24 h;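 active means mean replicate inhibition at least 60% with every replicate also reaching 60%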;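 further: luciferase light reporting Pax8 driven TPO promoter activity; plate controls were median of neutral control wells for no effect and mitoxantrone controls for full effect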
EWS-Fli block: blocks EWS/Fli oncoprotein-driven transcription | A673 NR0B1-luciferase reporter, viability-normalised | inhibition, % at 12.6 µM | hit rate 0.67% among 350,000 | AID 651661;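 active means mean inhibition of at least 50% after viability correction, with every replicate also passing that limit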;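 further: firefly luciferase signal divided by Alamar Blue viability fluorescence both relative to DMSO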
Numbers without * were called inactive; ? = inconclusive; . = no result shown; ! = a repeat was not active. Compounds with a hit are over-represented: about 2.1% of the library has one in this group of screens.

SMILES	XiGFP reactiv	PGC1a acetyl inh	MLL AF4-AF9 inh	INS-1E GSIS act	PAX8 reporter	EWS-Fli block
C[C@H](CO)N1C[C@H](C)[C@@H](CN(C)Cc2ccc(C(F)(F)F)cc2)OCCCC[C@H](C)Oc2ccc(NC(=O)c3ccccc3)cc2C1=O	-1	15	-1	-4	67*	35
C=C(C)[C@@H]1C2=CC(C(=O)OC)=C(C[C@H](C(=C)C)[C@H]3O[C@H]3C3=C[C@H]1OC3=O)O2	.	2	-2	.	.	57*
O=C(Nc1cccc(Cl)c1)N[C@@H]1CC[C@H](CCNC(=O)C2CCOCC2)O[C@@H]1CO	-1	1	0	-6	6	3
CCOc1ccc(Br)cc1C1=CC(=O)C[C@H](c2ccc(OC)cc2)C1	0	.	0	-7	31	57*
Cc1ccc2oc(-c3cccc(NC(=O)Cc4cccs4)c3)nc2c1	.	-3	.	65*	.	.
COc1ccc(-c2ccc([C@H]3[C@H]4CN(C(=O)c5ccccn5)CC(=O)N4[C@H]3CO)cc2)cc1	0	-11	-1	-4	9	-4
CC(=NNc1nc2ccccc2s1)c1ncccn1	7	.	1	-1	56	-15
Clc1cccc(-c2nc3nc4ccccc4nc3n2Cc2ccccc2)c1	0	.	0	5	85*	1
CCN(CC)c1ccc(Nc2cc3n(c(=O)n2)CCc2cc(OC)c(OC)cc2-3)cc1	0	.	6	26	-4	-3
COc1cccc(-c2ccc(C3[C@@H]4CN(C(=O)c5cnccn5)C[C@H]3N4)cc2)c1 (some centres undefined)	0	1	-1	-7	-21	52*!
C=CC[C@@H](CC(=O)N[C@H](CO)Cc1ccccc1)C(=O)N[C@H](COC(=O)[C@@H](CC=C)Cc1ccc(F)cc1)Cc1c[nH]c2ccccc12	-1	.	-4	-14	88*	13
O=C(C1CCC1)N1CC(=O)N2[C@H](CO)[C@H](c3ccc(C#CCc4ccccc4)cc3)[C@H]2C1	0	-19	-3	-19	83*	-5
C/C=C/c1cnc2c(c1)C(=O)N([C@H](C)CO)C[C@H](C)[C@@H](CN(C)C(=O)Nc1ccc(OC)cc1)O2	0	-10	-3	-10	.	-1
CNC[C@H]1Oc2ccc(NC(=O)Nc3c(C)noc3C)cc2C(=O)N([C@@H](C)CO)C[C@H]1C	0	11	-4	9	-16	-1
Cc1cccc(N(Cc2ccccc2)C(=O)CCl)c1	0	-4	-2	97*	123*	52*
CCCC#Cc1ccc2c(c1)O[C@@H](CN(C)C(=O)c1cnccn1)[C@@H](C)CN([C@@H](C)CO)S2(=O)=O	1	-4	2	-13	.	54*
C[C@H](CO)N1C[C@H](C)[C@H](CN(C)Cc2ccc(C(F)(F)F)cc2)OCCCC[C@H](C)Oc2ccc(NC(=O)Cc3ccccc3)cc2C1=O	0	-13	1	-14	110*	4
C[C@@H]1CN([C@H](C)CO)C(=O)c2cc(NC(=O)Nc3ccc4c(c3)OCO4)ccc2O[C@@H](C)CCCCO[C@H]1CN(C)Cc1ccc2c(c1)OCO2	0	5	39*	-33	8	11
COc1cc(CN2CCC(n3nccc3NC(=O)C3CCOC3)CC2)ccc1F (centres undefined)	0	7	0	45*	1	.
COc1ccc2c3c(n(C)c2c1)[C@H](CO)N(C(=O)c1cccnc1)CC31CCN(S(=O)(=O)c2ccccc2)CC1	0	-1	-2	5	.	14
C[C@@H]1CCCCO[C@@H](CN(C)C(=O)C2CCCCC2)[C@H](C)CN([C@@H](C)CO)C(=O)c2cc(NS(=O)(=O)c3ccc(Cl)cc3)ccc2O1	0	-7	0	-18	81*	-20
Cc1noc(C)c1NC(=O)N(C)C[C@H]1OCCCC[C@@H](C)Oc2ccc(NC(=O)c3ccncc3)cc2C(=O)N([C@H](C)CO)C[C@H]1C	0	1	-3	7	-11	-2
Cc1noc(C)c1NC(=O)Nc1ccc2c(c1)CC(=O)N([C@@H](C)CO)C[C@H](C)[C@H](CN(C)Cc1ccc(C(F)(F)F)cc1)O2	0	1	4	-24	72*	5
C[C@@H]1CN([C@@H](C)CO)C(=O)c2cccc(NC(=O)Nc3ccccc3)c2O[C@H]1CN(C)CC1CCCCC1	0	.	6	-13	-9	10
CC(=O)Nc1ccc2c(c1)C(=O)N(C)C[C@@H](C)[C@@H](CN(C)C(=O)NC(C)C)O2	0	.	.	3	.	.
SMILES	XiGFP reactiv	PGC1a acetyl inh	MLL AF4-AF9 inh	INS-1E GSIS act	PAX8 reporter	EWS-Fli block
CCC(C)n1c(SCC(=O)Nc2ccc3[nH]c(=O)[nH]c3c2)nc2ccccc2c1=O (centres undefined)	0	22	2	30	0	0
CC(C)(C)c1ccc(S(=O)(=O)NCc2ccc(C(=O)NCc3ccccn3)cc2)cc1	0	.	-2	-7	4	-1
CC(=O)N(C)C[C@H]1Oc2cc(-c3cccnc3)ccc2S(=O)(=O)N([C@H](C)CO)C[C@H]1C	0	-1	-2	4	5	-2
C[C@@H]1CCCCO[C@@H](CN(C)S(=O)(=O)c2ccc(Cl)cc2)[C@H](C)CN([C@H](C)CO)C(=O)c2cc(NC(=O)Nc3ccc(C(F)(F)F)cc3)ccc2O1	0	3	.	6	70*	-1
CCC1=Nc2cc(C(=O)NCc3ccco3)ccc2Sc2ccc(Cl)cc21	0	.	.	21	41	.
CC(=O)Nc1ccc(S(=O)(=O)Nc2ccc(N3CCOCC3)cc2)cc1	.	4	.	.	.	.
N#Cc1c(-c2ccccc2)ccn(Cc2ccc(Cl)cc2)c1=O	.	-11	.	.	.	.
C=CC(=O)Nc1cccc(Oc2cc(Cl)nc3[nH]ccc23)c1	0	0	.	3	?	-9
CCC1=Nc2cc(C(=O)NCC3CCCO3)ccc2Sc2ccc(Cl)cc21 (centres undefined)	0	7	8	2	43	57*
CNC(=S)N/N=C/c1ccc(-c2cccc(C(=O)O)c2)o1	0	3	-1	8	-36	12
NC(=O)[C@H]1[C@@H]2C(=O)O[C@@H](c3ccccc3)[C@@H](c3ccccc3)N2[C@@H](c2ccc(OCCO)cc2)[C@]12C(=O)Nc1ccc(C#CC3(O)CCCCCC3)cc12	.	4	0	.	-1	4
COc1ccccc1OCCn1ccnc1	0	7	-1	9	18	11
Cc1cnc(C(=O)OC(C)C(=O)NCc2ccccc2)cn1 (centres undefined)	0	.	0	59*	-1	3
O=C(C1CC1)N1C[C@@H]2N[C@H](C1)C2c1ccc(-c2ccccc2F)cc1 (some centres undefined)	0	-17	-14	9	87*!	11
